In paper PMC2818876 (Journal of the American Chemical Society, 2010):

Tests used:
SK-Mel-2 cells = experiment: Cellular uptake and distribution by confocal Raman microscopy of live cells; type: cell-based, Human; settings: data not shown
[1] = Circular dichroism spectroscopy, secondary structure in water/TFE solutions; type: physicochemical; settings: 40 μM peptide, 25 °C, CDPro (average of CONTINLL, SELCON3, CDSSTR)
Outline: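 Stock 20 mM in water (pH 7), stored at 4°C for ≤10 days and quantified by A280 (ε280 = 11,000 M−1.cm−1). CD recorded in a 1 mm quartz cell over 180–250 nm at 100 nm/min with 1 s response, 40 μM peptide, 25 °C. Eight scans averaged and background-corrected for water/TFE. Fractions from the CDPro SP37A reference set.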

CC[C@H](C)[C@H](NC(=O)[C@H](CCCCN)NC(=O)[C@@H](NC(=O)[C@H](CCC(N)=O)NC(=O)[C@@H](N)CCCNC(=N)N)[C@@H](C)CC)C(=O)N[C@@H](Cc1c[nH]c2ccccc12)C(=O)N[C@@H](Cc1ccccc1)C(=O)N[C@@H](CCC(N)=O)C(=O)N[C@@H](CC(N)=O)C(=O)N[C@@H](CCCNC(=N)N)C(=O)N[C@@H](CCCNC(=N)N)C(=O)N[C@@H](CCSC)C(=O)N[C@@H](CCCCN)C(=O)N[C@@H](Cc1c[nH]c2ccccc12)C(=O)N[C@@H](CCCCN)C(=O)N[C@@H](CCCCN)C(N)=O [penetratin-Fh]
Peptide uptake by cells at 4°C (SK-Mel-2 cells; 4°C, confocal Raman microscopy): did not observe peptide uptake
Concentration dependence of the rate of accumulation in cell nuclei (SK-Mel-2 cells; range 25–300 μM, RT): only weakly dependent on concentration
α-helix structure (CD modeling) ([1]; 100% TFE): 25%
Random coil character (CD modeling) ([1]; 100% water): 54%
α-helix structure (CD modeling) ([1]; 100% water): 3%
β-strand structure (CD modeling) ([1]; 100% water): 21%
